The source made the active and inactive calls. The rule behind the calls is not given here.
Key:
[1] = Inhibition of chymotrypsin-like activity of rabbit 26s proteasome beta 5 subunit assessed as hydrolysis of Suc-LLVY-amc fluorogenic substrate preincubated for 30 mins followed by substrate addition measured for 30 mins by fluorescence plate reader analysis; design: species or system Oryctolagus cuniculus
Summary of the method: (§1)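 Purified rabbit-muscle 26S proteasome (final 3 µg/mL) preincubated 30 min with a range of inhibitor concentrations. Slopes expressed as % of mock; IC50 by four-parameter least-squares fit.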

[2] = Inhibition of trypsin-like activity of rabbit 26s proteasome beta 2 subunit assessed as hydrolysis of Ac-RLR-amc fluorogenic substrate preincubated for 30 mins followed by substrate addition measured for 30 mins by fluorescence plate reader analysis; design: species or system Oryctolagus cuniculus; summary of the method: as §1
[3] = Inhibition of caspase-like activity of rabbit 26s proteasome beta 1 subunit assessed as hydrolysis of Acn-LPnLD-amc fluorogenic substrate preincubated for 30 mins followed by substrate addition measured for 30 mins by fluorescence plate reader analysis; design: species or system Oryctolagus cuniculus; summary of the method: as §1
NCI-H929 [4] = experiment: Partial inhibition of cathepsin in human NCI-H929 cells assessed as hydrolysis of Z-FR-amc fluorogenic substrate after 6 hrs; format: cell-based
Summary of the method: (§2)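 NCI-H929 cells treated 6 h, washed and permeabilized on ice with 0.05% digitonin in Tris pH 7.5 sucrose buffer. Cytosol removed by centrifugation, then the pellet lysed in Bis-Tris pH 5.5/CHAPS buffer. Protein-normalized extract added to 40 µM Z-FR-amc in phosphate pH 6.0, EDTA, DTT. Fluorescence read continuously for 30 min; rate from slopes.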

Oryctolagus cuniculus = species: Oryctolagus cuniculus; experiment: Selectivity ratio of IC50 for chymotrypsin-like activity of rabbit 26s proteasome beta 5 subunit to IC50 for trypsin-like activity of rabbit 26s proteasome beta 2 subunit
Summary of the method: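 Purified rabbit-muscle 26S proteasome (final 3 µg/mL) preincubated 30 min with a range of inhibitor concentrations. […] Amc release read continuously for 30 min (ex 380/em 460 nm). Slopes expressed as % of mock; IC50 by four-parameter least-squares fit.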

Homo sapiens = species: Homo sapiens; experiment: Selectivity ratio of IC50 for chymotrypsin-like activity of human proteasome beta 5 subunit to IC50 for trypsin-like activity of human proteasome beta 2 subunit
[5] = target: T1, Proteasome Macropain subunit MB1 (Homo sapiens, UniProt P28074); experiment: Inhibition of chymotrypsin-like activity of proteasome beta 5 subunit in HEK-293T cell lysates using BODIPY-BODIPY-TMR-epoxomicin as probe after 1 hr by SDS-PAGE analysis
T1 sequence (P28074 whole entry): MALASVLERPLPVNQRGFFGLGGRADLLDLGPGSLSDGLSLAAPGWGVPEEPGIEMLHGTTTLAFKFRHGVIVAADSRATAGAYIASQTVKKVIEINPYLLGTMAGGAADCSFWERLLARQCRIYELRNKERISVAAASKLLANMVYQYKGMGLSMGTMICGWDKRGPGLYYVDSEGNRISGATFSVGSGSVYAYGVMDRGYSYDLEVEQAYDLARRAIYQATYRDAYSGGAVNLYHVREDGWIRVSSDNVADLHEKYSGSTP
Summary of the method: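 Then 1 h at 37 °C with BODIPY-TMR-Ahx3L3-vs or BODIPY-TMR-epoxomicin (0.5 µM). Three independent experiments; IC50 fitted.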

NCI-H929 [6] = experiment: Inhibition of cathepsin in human NCI-H929 cells assessed as hydrolysis of Z-FR-amc fluorogenic substrate after 6 hrs; format: cell-based; summary of the method: as §2
RPMI-8226 [7] = experiment: Potentiation of NC-022-induced sensitization of human RPMI8226 cells to Carfilzomib assessed as cell viability at 10 uM after 48 hrs; format: functional, cell-based
RPMI-8226 [8] = experiment: Sensitization of human RPMI8226 cells to Carfilzomib assessed as cell viability at 10 uM after 48 hrs; format: functional, cell-based
[9] = target: T2, Proteasome Macropain subunit MB1 (Homo sapiens) (UniProt P28074); experiment: Inhibition of chymotrypsin-like activity of proteasome beta 5 subunit in HEK-293T cell lysates after 1 hr by SDS-PAGE analysis
T2 sequence (whole entry): T1 sequence (P28074 whole entry)
Summary of the method: (§3)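 Then 1 h at 37 °C with BODIPY-TMR-Ahx3L3-vs or BODIPY-TMR-epoxomicin (0.5 µM). Samples run on 12.5% SDS-PAGE; β2/β5 band fluorescence taken relative to mock. Three independent experiments; IC50 fitted.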

[10] = target: Proteasome Macropain subunit (Homo sapiens) (UniProt P49721); experiment: Inhibition of trypsin-like activity of proteasome beta 2 subunit in HEK-293T cell lysates after 1 hr by SDS-PAGE analysis; summary of the method: as §3
Chain of Proteasome Macropain subunit (Homo sapiens) (P49721 whole entry): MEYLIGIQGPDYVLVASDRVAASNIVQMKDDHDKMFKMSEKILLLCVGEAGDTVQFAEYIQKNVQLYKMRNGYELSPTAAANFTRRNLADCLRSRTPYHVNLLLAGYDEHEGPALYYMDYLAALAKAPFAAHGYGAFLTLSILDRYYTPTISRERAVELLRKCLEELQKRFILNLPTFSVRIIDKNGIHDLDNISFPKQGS

RPMI-8226 [11] = experiment: Sensitization of human RPMI8226 cells to Carfilzomib assessed as cell viability at 27 uM after 47 hrs; format: functional, cell-based
RPMI-8226 [12] = experiment: Sensitization of human RPMI8226 cells to Carfilzomib assessed as cell viability at 1 uM after 47 hrs; format: functional, cell-based
RPMI-8226 [13] = experiment: Sensitization of human RPMI8226 cells to Bortezomib assessed as cell viability at 1 uM after 47 hrs; format: functional, cell-based
Summary of the method: (§4)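 RPMI-8226 grown in RPMI-1640 with 10% FBS, penicillin, streptomycin and plasmocin, 5% CO2. For sensitization, cells exposed to bortezomib for 1 h, then 47 h with the trypsin-site inhibitor (1 µM). Viability by Alamar Blue dye conversion; mean ± SEM of three biological replicates.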

RPMI-8226 [14] = experiment: Cytotoxicity against human RPMI8226 cells; format: functional, cell-based; summary of the method: as §4
Saccharomyces cerevisiae = experiment: Inhibition of caspase-like activity of yeast 20s proteasome beta 1 subunit assessed as hydrolysis of […] fluorogenic substrate at 200 uM after 15 mins by fluorescence spectrophotometry
Summary of the method: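 Yeast 20S core particle (0.10 nM) preincubated 15 min with inhibitor, which stays present during the assay. Substrate ZLLE-amc for caspase-like sites, 250 µM, in 20 mM Tris, 0.01% SDS, pH 7.5. Hydrolysis monitored for 1 h at room temperature (ex 360/em 460 nm).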

SMILES | IC50 [1] | IC50 [2] | IC50 [3] | Ratio IC50 (Oryctolagus cuniculus) | Ratio IC50 (Homo sapiens) | IC50 [5] | other results
CC(C)C[C@H](NC(=O)[C@H](Cc1ccc(N)cc1)NC(=O)[C@H](Cc1ccccc1)N=[N+]=[N-])C(=O)N[C@H](/C=C/S(C)(=O)=O)Cc1ccc(CN)cc1 | 3400 nM | 30 nM | 30000 nM | – | – | – | inhibition (NCI-H929 [4]): Active
CC(C)C[C@H](NC(=O)[C@H](Cc1ccccc1)N=[N+]=[N-])C(=O)N[C@@H](CC(C)C)C(=O)N[C@@H](Cc1ccc(CN)cc1)C(=O)[C@@]1(C)CO1 | 2700 nM | 250 nM | 11000 nM | – | – | – | –
CC(=O)N[C@@H](CC(C)C)C(=O)N[C@@H](CC(C)C)C(=O)N[C@@H](CCCNC(=N)N)C(=O)[C@@]1(C)CO1 | > 30000 nM | 1000 nM | > 30000 nM | – | – | – | –
CC(C)C[C@H](NC(=O)[C@H](Cc1ccc(CN)cc1)NC(=O)[C@H](Cc1ccccc1)N=[N+]=[N-])C(=O)N[C@H](/C=C/S(C)(=O)=O)Cc1ccncc1 | 410 nM | 45 nM | > 30000 nM | 9.1 | 6.5 | 2400 nM | –
CC(C)C[C@H](NC(=O)[C@H](Cc1ccncc1)NC(=O)[C@H](Cc1ccccc1)N=[N+]=[N-])C(=O)N[C@H](/C=C/S(C)(=O)=O)Cc1ccc(CN)cc1 | – | 12 nM | 30000 nM | – | – | – | inhibition (NCI-H929 [6]): Active
CC(C)C[C@@H](/C=C/S(C)(=O)=O)NC(=O)[C@H](CC(C)C)NC(=O)[C@H](Cc1ccc(N)cc1)NC(=O)[C@H](Cc1ccccc1)N=[N+]=[N-] | < 4 nM | 24000 nM | > 30000 nM | – | 0.034 | 93 nM | –
CC(C)C[C@H](NC(=O)[C@H](Cc1ccccc1)N=[N+]=[N-])C(=O)N[C@@H](CC(C)C)C(=O)N[C@@H](Cc1ccc(N)cc1)C(=O)[C@@]1(C)CO1 | 10 nM | 1800 nM | > 30000 nM | 0.0056 | – | – | –
CC(C)C[C@H](NC(=O)[C@H](Cc1ccccc1)NC(=O)[C@H](Cc1ccccc1)N=[N+]=[N-])C(=O)N[C@H](/C=C/S(C)(=O)=O)Cc1ccccc1 | 1000 nM | > 30000 nM | > 30000 nM | – | 0.04 | 110 nM | –
CC(C)C[C@H](NC(=O)[C@H](Cc1ccc(CN)cc1)NC(=O)[C@H](Cc1ccccc1)N=[N+]=[N-])C(=O)N[C@H](/C=C/S(C)(=O)=O)Cc1ccc(N)cc1 | 190 nM | 6.3 nM | > 30000 nM | 59 | 6.3 | 630 nM | –
CC(C)C[C@H](NC(=O)[C@H](Cc1ccccc1)N=[N+]=[N-])C(=O)N[C@@H](CC(C)C)C(=O)N[C@H](/C=C/S(C)(=O)=O)Cc1ccncc1 | < 100 nM | 420 nM | > 30000 nM | – | – | 1500 nM | –
CC(=O)N[C@@H](CCCNC(=N)N)C(=O)N[C@@H](CC(C)C)C(=O)N[C@@H](CCCNC(=N)N)C(=O)[C@@]1(C)CO1 | > 30000 nM | 80 nM | > 30000 nM | – | – | – | –
CCOC(=O)[C@H]1O[C@@H]1C(=O)N[C@@H](CC(C)C)C(=O)NCCC(C)C | – | – | – | – | – | – | Activity (RPMI-8226 [7]): inactive; Activity (RPMI-8226 [8]): inactive
Cc1c(O)cccc1C(=O)N[C@H](C(=O)N[C@@H](CO)C(=O)N[C@H](/C=C/S(C)(=O)=O)Cc1ccc(N)cc1)C(C)C | 200 nM | > 30000 nM | > 30000 nM | < 0.0067 | – | – | –
CC(C)C[C@@H](/C=C/S(C)(=O)=O)NC(=O)[C@H](CC(C)C)NC(=O)[C@H](Cc1ccc(CN)cc1)NC(=O)[C@H](Cc1ccccc1)N=[N+]=[N-] | 10 nM | 180 nM | – | 0.057 | 2.5 | 480 nM | –
CC(C)C[C@H](NC(=O)[C@H](Cc1ccc(CN)cc1)NC(=O)[C@H](Cc1ccccc1)N=[N+]=[N-])C(=O)N[C@H](/C=C/S(C)(=O)=O)Cc1ccc(CN)cc1 | 8900 nM | 6.6 nM | – | – | – | – | inhibition (NCI-H929 [6]): Active
CC1=CC(C)=[N+]2C1=C(CCCCc1cn([C@@H](Cc3ccccc3)C(=O)N[C@@H](CC(C)C)C(=O)N[C@@H](CC(C)C)C(=O)N[C@H](/C=C/S(C)(=O)=O)Cc3ccc(CN)cc3)nn1)c1c(C)cc(C)n1[B-]2(F)F | – | – | – | – | – | – | inhibition [9]: Active; inhibition [10]: Active
CC(C)C[C@H](NC(=O)[C@H](Cc1ccccc1)N=[N+]=[N-])C(=O)N[C@@H](CC(C)C)C(=O)N[C@H](/C=C/S(C)(=O)=O)CCCCN | 22000 nM | 740 nM | > 30000 nM | – | – | – | –
CC(C)C[C@H](NC(=O)[C@H](Cc1ccccc1)N=[N+]=[N-])C(=O)N[C@@H](CC(C)C)C(=O)N[C@H](/C=C/S(C)(=O)=O)Cc1ccc(N)cc1 | 40 nM | 110 nM | 23000 nM | 0.36 | 0.73 | 1100 nM | –
CC(C)C[C@@H](/C=C/S(C)(=O)=O)NC(=O)[C@H](CC(C)C)NC(=O)[C@H](Cc1ccncc1)NC(=O)[C@H](Cc1ccccc1)N=[N+]=[N-] | 5 nM | 24000 nM | > 30000 nM | 0.00021 | 0.029 | 160 nM | –
CC1=CC(C)=[N+]2C1=C(CCCCc1cn([C@@H](Cc3ccccc3)C(=O)N[C@@H](Cc3ccc(CN)cc3)C(=O)N[C@@H](CC(C)C)C(=O)N[C@H](/C=C/S(C)(=O)=O)Cc3ccc(CN)cc3)nn1)c1c(C)cc(C)n1[B-]2(F)F | – | – | – | – | – | – | inhibition [10]: inactive
CC(C)C[C@H](NC(=O)[C@H](Cc1ccccc1)N=[N+]=[N-])C(=O)N[C@@H](CC(C)C)C(=O)N[C@H](/C=C/S(C)(=O)=O)Cc1ccc(CN)cc1 | – | – | – | – | – | – | Activity (RPMI-8226 [11]): Active; Activity (RPMI-8226 [12]): Active; Activity (RPMI-8226 [13]): Active; Activity (RPMI-8226 [14]): inactive; inhibition (Saccharomyces cerevisiae): inactive; inhibition (NCI-H929 [4]): Active

— ChEMBL document CHEMBL2321678, “Incorporation of non-natural amino acids improves cell permeability and potency of specific inhibitors of proteasome trypsin-like sites” (J Med Chem, 2013)
